Consider 1 compound from paper PMC2925318 (Tetrahedron, 2010).

pIC50: −log10 of the molar value.

The target in this test is Concanavalin A (Con A) (Canavalia ensiformis, UniProt P02866). Type of test: binding. A digest of the protocol:
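Gold chip with mixed carboxyl/hydroxyl dithiol monolayer, aminoethoxyethyl mannoside coupled by EDC/NHS; hydroxyl-only reference flowcell. Con A (2 μM monomer) mixed 1:1 with test compound, equilibrated ≥1 h, then injected at 10 μL/min in 10 mM PBS pH 7.4, 25 °C. Methyl-mannose/HCl regeneration. Glycodendrimers run in triplicate, 2-fold series 50 μg/mL–39 ng/mL. Double-referenced equilibrium responses were fitted to a four-parameter logistic to give IC50.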

Chain of Concanavalin A (Con A) (P02866 164-281 limits assumed): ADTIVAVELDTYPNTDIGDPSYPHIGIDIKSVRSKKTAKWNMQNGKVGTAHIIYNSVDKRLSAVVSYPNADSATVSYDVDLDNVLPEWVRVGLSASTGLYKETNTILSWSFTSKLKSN
Chain of Concanavalin A (Con A) (P02866 30-148 limits assumed): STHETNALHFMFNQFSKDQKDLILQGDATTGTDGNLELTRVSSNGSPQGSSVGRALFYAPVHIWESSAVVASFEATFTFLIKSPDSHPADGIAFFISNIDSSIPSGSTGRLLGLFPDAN

`CO[C@H]1O[C@H](CO)[C@@H](O)[C@H](O)[C@@H]1O` [Methyl mannose] gave a pIC50 of 3.62.

As usually defined, the pIC50 is the IC50 on a negative log10 scale, so that one unit is a factor of ten. A high value points to a small IC50.
